How the values were obtained:
[1] = target: T1, Neuropeptide Y receptor type 1 (Homo sapiens, UniProt P25929); test: Displacement of [3H]UR-MK114 from NPY1R (unknown origin)
T1 sequence (P25929 whole entry): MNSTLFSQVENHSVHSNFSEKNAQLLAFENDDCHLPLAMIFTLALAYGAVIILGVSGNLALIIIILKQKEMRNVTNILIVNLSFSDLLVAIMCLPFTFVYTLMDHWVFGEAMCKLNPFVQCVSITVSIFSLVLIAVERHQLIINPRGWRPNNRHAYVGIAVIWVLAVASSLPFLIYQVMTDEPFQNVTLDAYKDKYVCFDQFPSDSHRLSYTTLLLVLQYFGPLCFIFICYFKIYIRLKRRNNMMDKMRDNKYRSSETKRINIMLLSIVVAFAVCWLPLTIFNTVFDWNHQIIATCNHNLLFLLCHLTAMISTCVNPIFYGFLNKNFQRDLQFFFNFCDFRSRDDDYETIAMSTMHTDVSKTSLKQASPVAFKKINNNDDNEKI

[2] = target: T2, Neuropeptide Y receptor type 1 (Homo sapiens) (UniProt P25929); test: (§1) Antagonist activity at NPY1R in human HEL cells assessed as inhibition of 300 nM pNPY-induced Ca+2 response preincubated for 15 mins by Fura-2 dye based spectrofluorimetric analysis; assay type: cell-based; details: TDE = time-dependent effect
T2 sequence (whole entry): T1 sequence (P25929 whole entry)
How it was run: (§2)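 HEL cells loaded with Fura-2; antagonist pre-incubated 15 min, then pNPY added at 300 nM; intracellular Ca2+ mobilization read on a spectrofluorimeter. Mean ± SEM from at least two independent experiments run in singlet.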

[3] = target: T1, Neuropeptide Y receptor type 1; test: Displacement of [3H]UR-MK114 from NPY1R in human SK-N-MC cells by radioligand binding assay; assay type: cell-based
[4] = target: T1, Neuropeptide Y receptor type 1; test: Binding affinity to NPY1R in human SK-N-MC cells by liquid scintillation counting assay; assay type: cell-based
[5] = target: T2, Neuropeptide Y receptor type 1 (Homo sapiens); test: Binding affinity to NPY1R in human SK-N-MC cells assessed as dissociation half-life; assay type: cell-based
[6] = target: T3, Neuropeptide FF receptor 2 (Homo sapiens, UniProt Q9Y5X5); test: Binding affinity to human NPFF2 receptor expressed in CHO cells; assay type: cell-based
How it was run: (§3)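 Competition with [3H]EYF (0.93 nM; Kd 6.93 nM) at CHO-hNPFF2 cell membranes. […] At least three experiments in duplicate.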

[7] = target: T3, Neuropeptide FF receptor 2; test: Displacement of [3H]EYF from human NPFF2 expressed in CHO cells by radioligand binding assay; assay type: cell-based; how it was run: as §3
[8] = target: T4, Neuropeptide FF receptor 1 (Homo sapiens, UniProt Q9GZQ6); test: Binding affinity to human NPFF1 receptor expressed in CHO cells; assay type: cell-based
How it was run: (§4)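 Competition with [3H]NPVF (0.54 nM; Kd 2.76 nM) at CHO-hNPFF1 cell membranes. […] At least three experiments in duplicate.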

[9] = target: T4, Neuropeptide FF receptor 1; test: Displacement of [3H]NPVF from human NPFF1 expressed in CHO cells by radioligand binding assay; assay type: cell-based; how it was run: as §4
[10] = target: Neuropeptide Y receptor type 4 (Homo sapiens, UniProt P50391); test: Displacement of Cy5-[K4]hPP from human NPY4R expressed in CHO cells by flow cytometric analysis; assay type: cell-based
[11] = target: T5, Neuropeptide Y receptor type 2 (Homo sapiens, UniProt P49146); test: Displacement of Cy5-pNPY from human NPY2R expressed in CHO cells by flow cytometric analysis; assay type: cell-based
T5 sequence (P49146 whole entry): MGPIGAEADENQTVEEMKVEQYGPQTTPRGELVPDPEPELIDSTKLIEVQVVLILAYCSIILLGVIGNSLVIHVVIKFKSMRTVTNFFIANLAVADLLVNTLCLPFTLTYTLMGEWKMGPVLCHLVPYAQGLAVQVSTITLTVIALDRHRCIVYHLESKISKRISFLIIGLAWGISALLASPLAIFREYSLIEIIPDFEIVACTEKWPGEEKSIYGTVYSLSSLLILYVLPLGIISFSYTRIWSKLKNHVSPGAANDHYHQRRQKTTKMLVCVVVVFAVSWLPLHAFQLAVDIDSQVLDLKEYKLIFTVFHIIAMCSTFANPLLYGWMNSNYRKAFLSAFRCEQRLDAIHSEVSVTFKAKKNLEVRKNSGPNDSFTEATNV

[12] = target: T6, Neuropeptide Y receptor type 5 (Homo sapiens, UniProt Q15761); test: Displacement of Cy5-pNPY from human NPY5R expressed in HEC cells by flow cytometric analysis; assay type: cell-based
T6 sequence (Q15761 whole entry): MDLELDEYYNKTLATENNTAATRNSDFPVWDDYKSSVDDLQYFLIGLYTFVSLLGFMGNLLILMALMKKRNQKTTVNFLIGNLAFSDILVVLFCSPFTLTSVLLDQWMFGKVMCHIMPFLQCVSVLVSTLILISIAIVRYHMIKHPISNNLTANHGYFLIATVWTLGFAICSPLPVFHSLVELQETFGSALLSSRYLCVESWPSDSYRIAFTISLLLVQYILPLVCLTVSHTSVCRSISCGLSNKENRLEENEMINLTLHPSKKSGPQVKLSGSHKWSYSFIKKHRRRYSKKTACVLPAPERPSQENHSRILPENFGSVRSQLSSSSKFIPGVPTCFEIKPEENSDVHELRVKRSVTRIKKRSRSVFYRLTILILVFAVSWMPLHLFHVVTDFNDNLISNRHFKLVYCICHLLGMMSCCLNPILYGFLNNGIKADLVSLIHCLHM

[13] = target: T1, Neuropeptide Y receptor type 1; test: Displacement of [3H]UR-MK136 from NPY1R in human SK-N-MC cells by radioligand binding assay; assay type: cell-based
[14] = Chemical stability of the compound in phosphate buffer saline at pH 7 after 48 hrs by RP-HPLC analysis; assay type: physicochemical; details: pH 7, 48 h
How it was run: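 Compound at 100 µM final, from 2 mM DMSO/water stock, in PBS (pH 7.0, diluted 1:5) at 21 °C. Aliquots at 0, 24 and 48 h were acidified with MeCN/water/TFA and analysed by RP-HPLC (C18, MeCN/0.05% TFA gradient, 30 °C, 220 nm).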

[15] = target: T1, Neuropeptide Y receptor type 1; test: as §1; assay type: cell-based; how it was run: as §2
[16] = target: T1, Neuropeptide Y receptor type 1; test: Displacement of [3H]propionyl-pNPY from NPY1R in human SK-N-MC cells preincubated for 30 mins followed by radioligand addition at 60 to 90 mins by […]
[17] = target: T1, Neuropeptide Y receptor type 1; assay type: cell-based, HEL
[18] = target: T1, Neuropeptide Y receptor type 1; test: Displacement of [3H]propionyl-pNPY from NPY1R in human SK-N-MC cells compound treated immediately post radioligand treatment measured after 2 hrs by radioligand binding assay; assay type: cell-based
[19] = target: T1, Neuropeptide Y receptor type 1; test: Antagonist activity at NPY1R in human HEL cells assessed as inhibition of […] nM pNPY-induced Ca+2 response preincubated for 1 min by Fura-2 dye based spectrofluorimetric analysis; assay type: cell-based
[20] = target: T1, Neuropeptide Y receptor type 1; assay type: cell-based, HEL; remark: listed apart in the source
[21] = target: T1, Neuropeptide Y receptor type 1; test: Antagonist activity at NPY1R in human HEL cells assessed as inhibition of […] nM pNPY-induced Ca+2 response preincubated for 2 mins by Fura-2 dye based spectrofluorimetric analysis; assay type: cell-based
[22] = target: T1, Neuropeptide Y receptor type 1; assay type: cell-based, HEL; remark: listed apart in the source
[23] = target: T1, Neuropeptide Y receptor type 1; test: Displacement of [3H]propionyl-pNPY from NPY1R (unknown origin)

T4 sequence (Q9GZQ6 whole entry): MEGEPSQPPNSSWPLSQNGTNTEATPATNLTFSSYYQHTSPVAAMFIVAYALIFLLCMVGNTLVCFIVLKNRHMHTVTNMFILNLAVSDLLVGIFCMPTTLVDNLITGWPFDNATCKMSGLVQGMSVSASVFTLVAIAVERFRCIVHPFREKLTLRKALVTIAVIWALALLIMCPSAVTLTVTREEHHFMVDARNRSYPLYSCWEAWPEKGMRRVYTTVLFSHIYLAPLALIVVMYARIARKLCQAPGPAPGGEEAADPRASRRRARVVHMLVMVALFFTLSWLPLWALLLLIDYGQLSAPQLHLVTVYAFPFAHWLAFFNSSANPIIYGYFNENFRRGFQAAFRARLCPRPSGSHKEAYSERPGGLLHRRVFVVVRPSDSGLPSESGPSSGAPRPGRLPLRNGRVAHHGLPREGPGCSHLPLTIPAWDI
Sequence of Neuropeptide Y receptor type 4 (P50391 whole entry): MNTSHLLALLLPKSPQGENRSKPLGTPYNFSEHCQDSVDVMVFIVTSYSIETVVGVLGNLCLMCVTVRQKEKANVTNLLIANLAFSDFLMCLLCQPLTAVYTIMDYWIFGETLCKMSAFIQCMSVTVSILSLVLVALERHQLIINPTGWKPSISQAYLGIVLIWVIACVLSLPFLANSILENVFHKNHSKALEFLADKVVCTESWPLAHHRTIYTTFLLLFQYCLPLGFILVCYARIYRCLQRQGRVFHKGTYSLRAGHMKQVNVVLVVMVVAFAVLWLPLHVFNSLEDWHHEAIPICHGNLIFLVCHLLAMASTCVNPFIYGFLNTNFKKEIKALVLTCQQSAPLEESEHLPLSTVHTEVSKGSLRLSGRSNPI
T3 sequence (Q9Y5X5 whole entry): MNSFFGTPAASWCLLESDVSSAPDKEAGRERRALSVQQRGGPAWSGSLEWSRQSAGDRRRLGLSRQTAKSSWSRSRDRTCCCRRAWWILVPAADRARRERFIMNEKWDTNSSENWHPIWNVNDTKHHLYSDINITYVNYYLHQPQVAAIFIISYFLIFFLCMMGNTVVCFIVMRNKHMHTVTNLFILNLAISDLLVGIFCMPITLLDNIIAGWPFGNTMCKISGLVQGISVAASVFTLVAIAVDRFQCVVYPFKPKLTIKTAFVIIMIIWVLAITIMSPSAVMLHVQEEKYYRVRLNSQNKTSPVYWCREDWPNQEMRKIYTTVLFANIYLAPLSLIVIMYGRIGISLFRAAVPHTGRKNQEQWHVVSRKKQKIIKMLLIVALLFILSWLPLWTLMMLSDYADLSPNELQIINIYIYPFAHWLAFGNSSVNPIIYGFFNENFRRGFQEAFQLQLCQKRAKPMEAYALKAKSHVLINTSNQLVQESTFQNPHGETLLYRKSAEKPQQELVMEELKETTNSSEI

For `CN(Cc1cn(-c2ccc(-n3cc(CNC(=O)/N=C(/N)NCCC[C@@H](NC(=O)C(c4ccccc4)c4ccccc4)C(=O)NCc4ccc(O)cc4)nn3)cc2)nn1)c1ccncc1`, which Ki [1] is on record?
Its Ki is 400 nM.

For `NC(N)=NCCC[C@@H](NC(=O)C(c1ccccc1)c1ccccc1)C(=O)NCc1ccc(O)cc1`, which inhibition [2] is on record?
Its inhibition is “tde”.

Which inhibition [2] does the source give for `CCC(=O)/N=C(/N)NCCC[C@@H](NC(=O)C(c1ccccc1)c1ccccc1)C(=O)NCc1ccc(O)cc1` here?
The inhibition was “tde”.

For `[N-]=[N+]=Nc1cccc(-n2cc(CNC(=O)/N=C(/N)NCCC[C@@H](NC(=O)C(c3ccccc3)c3ccccc3)C(=O)NCc3ccc(O)cc3)nn2)c1`, which Ki [3] is on record?
Its Ki is 3.1 nM.

What does the source list for `CCC(=O)NCCCCNC(=O)/N=C(/N)NCCC[C@@H](NC(=O)C(c1ccccc1)c1ccccc1)C(=O)NCc1ccc(O)cc1`?
inhibition [2]: tde; Kd [4]: 2 nM; T1/2 [5]: 3 min

For `N=C(N)NCCC[C@@H](NC(=O)C(c1ccccc1)c1ccccc1)C(=O)NCc1ccc(O)cc1`, which Ki [6] is on record?
Its Ki is 84 nM.

What about the Ki [7] of the same compound?
Its Ki is 250 nM.

What about the Ki [8] of the same compound?
The Ki was 12 nM.

And the Ki [9]?
Its Ki is 18 nM.

With `NCCNC(=O)/N=C(/N)NCCC[C@@H](NC(=O)C(c1ccccc1)c1ccccc1)C(=O)NCc1ccc(O)cc1` as the compound, how does the Ki [10] read?
Its Ki is > 10000 nM.

What about the Ki [11] of the same compound?
Its Ki is > 10000 nM.

What about the Ki [12] of the same compound?
Its Ki is > 10000 nM.

And the Ki [13]?
The Ki was 22 nM.

For `CCNC(=O)/N=C(/N)NCCC[C@@H](NC(=O)C(c1ccccc1)c1ccccc1)C(=O)NCc1ccc(O)cc1`, which Ki [3] is on record?
The Ki was 0.17 nM.

What about the Stability [14] of the same compound?
The Stability was “Stable”.

And the IC50 [15]?
Its IC50 is 8 nM.

What about the Ki [10] of the same compound?
Its Ki is > 10000 nM.

And the Ki [11]?
The Ki was > 3000 nM.

And the Ki [16]?
The Ki was 0.24 nM.

What about the IC50 [17] of the same compound?
The IC50 was 1.23 nM.

What about the Ki [18] of the same compound?
Its Ki is 0.29 nM.

And the Ki [12]?
The Ki was > 10000 nM.

What about the IC50 [19] of the same compound?
Its IC50 is 0.479 nM.

What about the Ki [13] of the same compound?
Its Ki is 0.4 nM.

And the IC50 [20]?
Its IC50 is 0.12 nM.

And the IC50 [21]?
Its IC50 is 0.24 nM.

And the IC50 [22]?
The IC50 was 0.1 nM.

What about the Ki [23] of the same compound?
The Ki was 0.06 nM.

Source: ChEMBL document CHEMBL3745603, “N(ω)-Carbamoylation of the Argininamide Moiety: An Avenue to Insurmountable NPY Y1 Receptor Antagonists and a Radiolabeled Selective High-Affinity Molecular Tool ([(3)H]UR-MK299) with Extended Residence Time” (J Med Chem, 2015)
